Source: ChEMBL document CHEMBL2046290, “Ureido-substituted sulfamates show potent carbonic anhydrase IX inhibitory and antiproliferative activities against breast cancer cell lines” (Bioorg Med Chem Lett, 2012)
The source made the active and inactive calls. The rule behind the calls is not given here.

Key:
SK-BR-3 = test: Antiproliferative activity against human SKBR3 cells at 100 uM after 5 days by SRB assay under normoxic condition; assay type: functional, cell-based
Outline: (§1)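 Cells seeded at 1 × 10^3 per well, adhered 48 h, medium removed, then exposed to compound at 100 μM. After 5 days, growth measured by SRB: fixed with cold 25% TCA 1 h at 4 °C, stained with SRB in 1% acetic acid 30 min at room temperature, dye solubilised in 10 mM Tris pH 10.5, read at 540. Values expressed relative to untreated control (1.0).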

MCF-10A = test: Antiproliferative activity against human MCF10A cells at 100 uM after 5 days by SRB assay under normoxic condition; assay type: functional, cell-based; outline: as §1
ZR-75-1 = test: Antiproliferative activity against human ZR-75-1 cells at 100 uM after 5 days by SRB assay under normoxic condition; assay type: functional, cell-based; outline: as §1
MDA-MB-361 = test: Antiproliferative activity against human MDA-MB-361 cells at 100 uM after 5 days by SRB assay under normoxic condition; assay type: functional, cell-based; outline: as §1
MCF7 [1] = test: Antiproliferative activity against human MCF7 cells after 5 days by SRB assay under hypoxic condition; assay type: functional, cell-based
Outline: (§2)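 MCF7 seeded at 3 × 10^3 per well, adhered 48 h, then equilibrated 6 h at 0.5% O2 in a hypoxia station. Compounds added in hypoxic medium across 0.1–100 μM. After 5 days, proliferation measured by SRB: cold 25% TCA fixation 1 h at 4 °C, SRB in 1% acetic acid 30 min, solubilised in 10 mM Tris pH 10.5, read at 540.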

MCF7 [2] = test: Antiproliferative activity against human MCF7 cells at 10 uM after 5 days by SRB assay under hypoxic condition; assay type: functional, cell-based; outline: as §2
MCF7 [3] = test: Antiproliferative activity against human MCF7 cells at 30 uM after 5 days by SRB assay under hypoxic condition; assay type: functional, cell-based; outline: as §2
Carbonic anhydrase 9 = Carbonic anhydrase 9 (Homo sapiens, UniProt Q16790); test: Inhibition of human carbonic anhydrase 9 preincubated for 15 mins measured for 10 to 100 sec using phenol red indicator-based stopped flow assay
Outline: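 In-house recombinant human enzyme; stopped-flow CO2 hydration at 1.7–17 mM CO2, with 0.2 mM phenol red read at 557 nm in 20 mM Hepes pH 7.5 and 20 mM Na2SO4. Inhibitor (diluted from 0.1 mM aqueous stock to 0.01 nM) preincubated with enzyme 15 min at room temperature. Initial rates taken over 10–100 s, uncatalysed rate subtracted. Ki by non-linear least squares, mean of at least three determinations.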

NS(=O)(=O)Oc1ccc(NC(=O)Nc2c(F)c(F)c(F)c(F)c2F)cc1
Activity (SK-BR-3): Active | Activity (MCF-10A): Active | Activity (ZR-75-1): Active | Activity (MDA-MB-361): Active | Activity (MCF7 [1]): Dose-dependent effect | Activity (MCF7 [2]): Active | Activity (MCF7 [3]): Active

Cc1cc(C)cc(NC(=O)Nc2ccc(OS(N)(=O)=O)cc2)c1
Activity (SK-BR-3): Active | Activity (MCF-10A): Active | Activity (ZR-75-1): Active | Activity (MDA-MB-361): Active | Activity (MCF7 [2]): Active | Activity (MCF7 [3]): Active

CC(C)(C)OC(=O)N1CCC(NC(=O)Nc2ccc(OS(N)(=O)=O)cc2)CC1
Ki (Carbonic anhydrase 9): 7 nM

CCOC(=O)c1ccccc1NC(=O)Nc1ccc(OS(N)(=O)=O)cc1
Ki (Carbonic anhydrase 9): 8 nM

CN(C)c1ccc(NC(=O)Nc2ccc(OS(N)(=O)=O)cc2)cc1
Activity (SK-BR-3): Active | Activity (MCF-10A): Active | Activity (ZR-75-1): Active | Activity (MDA-MB-361): Active | Activity (MCF7 [1]): Dose-dependent effect | Activity (MCF7 [2]): Active | Activity (MCF7 [3]): Active

CCOC(=O)c1cccc(NC(=O)Nc2ccc(OS(N)(=O)=O)cc2)c1
Ki (Carbonic anhydrase 9): 12 nM

NS(=O)(=O)Oc1ccc(NC(=O)NCCc2cccc3ccccc23)cc1
Ki (Carbonic anhydrase 9): 15 nM

NS(=O)(=O)Oc1ccc(NC(=O)Nc2ccc(Cl)cc2)cc1
Activity (SK-BR-3): Active | Activity (MCF-10A): Active | Activity (ZR-75-1): Active | Activity (MDA-MB-361): Active | Activity (MCF7 [1]): Dose-dependent effect | Activity (MCF7 [2]): Active | Activity (MCF7 [3]): Active

NS(=O)(=O)Oc1ccc(NC(=O)Nc2ccc(F)cc2)cc1
Activity (SK-BR-3): Active | Activity (MCF-10A): Active | Activity (ZR-75-1): Active | Activity (MDA-MB-361): Active | Activity (MCF7 [1]): Dose-dependent effect | Activity (MCF7 [2]): Active | Activity (MCF7 [3]): Active

NS(=O)(=O)Oc1ccc(NC(=O)NCCc2ccccc2)cc1
Activity (SK-BR-3): Active | Activity (MCF-10A): Active | Activity (ZR-75-1): Active | Activity (MDA-MB-361): Active | Activity (MCF7 [1]): Dose-dependent effect | Activity (MCF7 [2]): Active | Activity (MCF7 [3]): Active

NS(=O)(=O)Oc1ccc(NC(=O)Nc2ccc(Cc3ccccc3)cc2)cc1
Ki (Carbonic anhydrase 9): 16 nM

COc1ccc(NC(=O)Nc2ccc(OS(N)(=O)=O)cc2)cc1
Activity (SK-BR-3): Active | Activity (MCF-10A): Active | Activity (ZR-75-1): Active | Activity (MDA-MB-361): Active | Activity (MCF7 [1]): Dose-dependent effect | Activity (MCF7 [2]): Active | Activity (MCF7 [3]): Active

CCOC(=O)c1ccc(NC(=O)Nc2ccc(OS(N)(=O)=O)cc2)cc1
Ki (Carbonic anhydrase 9): 8 nM

NS(=O)(=O)Oc1ccc(NC(=O)Nc2ccc([N+](=O)[O-])cc2)cc1
Activity (SK-BR-3): Active | Activity (MCF-10A): Active | Activity (ZR-75-1): Active | Activity (MDA-MB-361): Active | Activity (MCF7 [1]): Dose-dependent effect | Activity (MCF7 [2]): Active | Activity (MCF7 [3]): Active

NS(=O)(=O)Oc1ccc(NC(=O)Nc2ccc(Oc3ccccc3)cc2)cc1
Activity (SK-BR-3): Active | Activity (MCF-10A): Active | Activity (ZR-75-1): Active | Activity (MDA-MB-361): Active | Activity (MCF7 [1]): Dose-dependent effect | Activity (MCF7 [2]): Active | Activity (MCF7 [3]): Active
